Laboratory results from ChEMBL document CHEMBL2412961, “CD4 mimics as HIV entry inhibitors: lead optimization studies of the aromatic substituents” (Bioorg Med Chem, 2013).
Calls of active or inactive are those of the source. The rule behind the calls is not given here.

Experiments:
[1] = test system: Human immunodeficiency virus 1; test: Antiviral activity against Human immunodeficiency virus 1 R5 primary isolate YTA48P infected in CCR5-expressing human PM1 cells assessed as inhibition of virus-induced cytopathogenicity after 7 days by WST8 assay; format: functional, organism-based; conditions: PM1, 168 h
In short: (§1)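 PM1/CCR5 cells were infected with the HIV-1 R5 primary isolate YTA, or mock-infected for cytotoxicity, and incubated with compound at 37 °C for 7 days. Viability was read by WST-8 (Cell Counting Kit-8). IC50 is the concentration giving 50% protection from virus-induced cytopathogenicity. CC50 is the concentration giving 50% loss of viability in mock-infected cells. Assays were run in duplicate or triplicate.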

[2] = Cytotoxicity against CCR5-expressing human PM1 cells assessed as reduction of cell viability after 7 days by WST8 assay; format: cell-based; in short: as §1
PM1 [3] = test: Induction of conformational change in human immunodeficiency virus 1 JR-FL R5 subtype B gp120 infected in human PM1 cells assessed as increase in binding affinity to monoclonal antibody 4C11 at 100 uM after 15 mins by FACS analysis; format: cell-based
In short: (§2)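 PM1 cells chronically infected with JR-FL (R5, subtype B) were pre-incubated with CD4 mimic for 15 min, with sCD4 at 0.5 µg/mL as reference. They were then incubated with CD4i mAb 4C11 at 4 °C for 15 min, washed with PBS and stained with FITC anti-human IgG. Flow cytometry read the 4C11 mean fluorescence intensity on gated PM1 cells, with anti-CD19 as control antibody. There were at least two independent experiments.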

PM1 [4] = test: Induction of conformational change in human immunodeficiency virus 1 JR-FL R5 subtype B gp120 infected in human PM1 cells assessed as increase in binding affinity to monoclonal antibody 4C11 at 25 to 100 uM after 15 mins by FACS analysis; format: cell-based; in short: as §2

SMILES	IC50 [1]	CC50 at 168 h [2]	Activity (PM1 [3])	Activity (PM1 [4])
Cc1ccc(NC(=O)C(=O)NC2CC(C)(C)NC(C)(C)C2)cc1	9 µM	–	–	–
O=C(Nc1ccc(Cl)c(Cl)c1)C(=O)NC1CC2(CCCCC2)NC2(CCCCC2)C1 (stereo not given)	0.62 µM	11 µM	Active	–
Cc1ccc(NC(=O)C(=O)NC2CC3(CCCCC3)NC3(CCCCC3)C2)cc1Cl (stereo not given)	6.2 µM	11 µM	Active	–
O=C(Nc1ccc(Cl)c(F)c1)C(=O)NC1CC2(CCCCC2)NC2(CCCCC2)C1 (stereo not given)	0.23 µM	11 µM	Active	Active
Cc1ccc(NC(=O)C(=O)NC2CC(C)(C)NC(C)(C)C2)cc1F	2.8 µM	110 µM	Active	–
Cc1cc(NC(=O)C(=O)NC2CC3(CCCCC3)NC3(CCCCC3)C2)ccc1Cl (stereo not given)	2.6 µM	15 µM	Active	–
CC1(C)CC(NC(=O)C(=O)Nc2ccc(Cl)c(Cl)c2)CC(C)(C)N1	4.1 µM	36 µM	Active	–
Cc1cc(NC(=O)C(=O)NC2CC(C)(C)NC(C)(C)C2)ccc1Cl	3.3 µM	38 µM	Active	–
Cc1ccc(NC(=O)C(=O)NC2CC(C)(C)NC(C)(C)C2)cc1Cl	3.2 µM	62 µM	Active	–
O=C(Nc1ccc(Cl)cc1)C(=O)NC1CC2(CCCCC2)NC2(CCCCC2)C1 (stereo not given)	0.43 µM	–	–	–
Cc1ccc(NC(=O)C(=O)NC2CC3(CCCCC3)NC3(CCCCC3)C2)cc1Br (stereo not given)	3.2 µM	11 µM	Active	–
CC1(C)CC(NC(=O)C(=O)Nc2ccc(Cl)cc2)CC(C)(C)N1	0.61 µM	–	–	–
CC1(C)CC(NC(=O)C(=O)Nc2ccc(Cl)c(F)c2)CC(C)(C)N1	0.32 µM	94 µM	Active	–
Cc1ccc(NC(=O)C(=O)NC2CC(C)(C)NC(C)(C)C2)cc1Br	> 10 µM	32 µM	Active	–
Cc1ccc(NC(=O)C(=O)NC2CC3(CCCCC3)NC3(CCCCC3)C2)cc1F (stereo not given)	0.54 µM	91 µM	Active	–
